Assay results collected from several papers.
Each line is one published result; the experiments were not run side by side. Values after ≈ are worked out from the molar mass of the structure shown.

C#Cc1cccc(O)c1C=NNC(=O)c1ccc(Br)cc1 gave an MIC80 of over 32 µg/mL (Aspergillus fumigatus; microbial growth; 48 h, pH 6.5).
C=C(CN(C(=O)c1c(C(F)F)nn(C)c1F)C1CC1)c1ccc(Cl)cc1Cl has an EC50 of 0.0232 µg/mL (≈ 0.0555 µM) (Ustilaginoidea virens; microbial growth; 12 h).
C#Cc1ccc(C=NNC(=O)c2ccc(Br)c(Br)c2)c(O)c1 gave an MIC80 of over 16 µg/mL (Aspergillus fumigatus; microbial growth; 48 h, pH 6.5).
COc1ccc(C=NNC(=S)N[N+](=O)[O-])cc1OC has an IC50 of 1200 µM (Leishmania major; parasite growth, MTT; 72 h, promastigote).
For C#Cc1ccc(C=NNC(=O)c2cc(Br)cc(Br)c2O)c(O)c1, the MIC80 was over 16 µg/mL (Aspergillus fumigatus; microbial growth; 48 h, pH 6.5).
O=C(O)c1cn(C2CC2)c2cc(N3CCNCC3)c(F)cc2c1=O has an MIC of under 1 µg/mL (Enterococcus faecalis; microbial growth; VRE; drug-resistant strain).
With O=[N+]([O-])NC(=S)NN=Cc1ccc(Br)cc1 the IC50 was 424 µM (Leishmania major; parasite growth; J774.A1; 72 h, intracellular, amastigote).
C[C@@H](O)[C@H]1C(=O)N2C(C(=O)O)=C(SCCN=CN)C[C@H]12 has an MIC of under 1 µg/mL (Enterococcus faecalis; microbial growth; VRE; drug-resistant strain).
COC(=O)C1=C(C)NC(C)=C(C(=O)OC(C)(C)CN(C)CCC(c2ccccc2)c2ccccc2)C1c1cccc([N+](=O)[O-])c1 (stereo not drawn) gave an MIC of over 250 µM (Aspergillus fumigatus; microbial growth, broth dilution; 48 h).
